A short description of series [1]: Ratio of drug level in tumor to liver of iv dosed C3H/HeJ mouse bearing mouse RIF cells after 24 hrs. It counts as ADME, organism-based. The following applies: in vivo. The method, boiled down: (§1)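 RIF-bearing C3H mice given ¹²⁴I-labeled photosensitizer (15–200 μCi, tail vein, in saline with 10% ethanol). 3–4 mice killed at each time point, tumor and liver weighed and gamma-counted. Uptake expressed as %ID/g, and tumor to liver ratio taken from the %ID/g values.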

Series [2] in a line: Biodistribution in tumor of iv dosed BALB/c mouse bearing mouse Colon-26 cells after 72 hrs. The following applies: read-out: Drug uptake. It counts as ADME, organism-based, Neoplasm. The method, boiled down: (§2)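 ¹²⁴I-labeled photosensitizer formulated in saline with 10% ethanol, 15–200 μCi via tail vein into C3H mice bearing RIF tumors (3×10^5 cells sc in axilla, 4–5 mm) or BALB/c mice bearing Colon-26 tumors. 3–4 mice per time point killed at 24, 48, 72, 96 h. Tumor and organs weighed and gamma-counted; uptake given as %ID/g, mean of group.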

A short description of series [3]: Biodistribution in tumor of iv dosed C3H/HeJ mouse bearing mouse RIF cells after 96 hrs. It counts as ADME, organism-based, Neoplasm. The following applies: read-out: Drug uptake. Put shortly: as §2
Series [4] is described as follows: Biodistribution in tumor of iv dosed BALB/c mouse bearing mouse Colon-26 cells after 96 hrs. It counts as ADME, organism-based, Neoplasm. The following applies: read-out: Drug uptake. Put shortly:
as §2

Series [5] in a line: Biodistribution in tumor of iv dosed BALB/c mouse bearing mouse Colon-26 cells after 24 hrs. The following applies: read-out: Drug uptake. It counts as ADME, organism-based, Neoplasm. The method, boiled down: as §2
The nature of series [6]: Biodistribution in tumor of iv dosed BALB/c mouse bearing mouse Colon-26 cells after 48 hrs. The following applies: read-out: Drug uptake. It counts as ADME, organism-based, Neoplasm. Put shortly: as §2
Series [7] can be described thus: Biodistribution in tumor of iv dosed C3H/HeJ mouse bearing mouse RIF cells after 72 hrs. It counts as ADME, organism-based, Neoplasm. The following applies: read-out: Drug uptake. The method, boiled down:
as §2

Series [8] is described as follows: Biodistribution in tumor of iv dosed C3H/HeJ mouse bearing mouse RIF cells after 48 hrs. The following applies: read-out: Drug uptake. It counts as ADME, organism-based, Neoplasm. Put shortly: as §2
Series [9] can be described thus: Ratio of drug level in tumor to liver of iv dosed C3H/HeJ mouse bearing mouse RIF cells after 48 hrs. It counts as ADME, organism-based. The following applies: in vivo. The method, boiled down:
as §1

Series [10] in a line: Biodistribution in tumor of iv dosed C3H/HeJ mouse bearing mouse RIF cells after 24 hrs. It counts as ADME, organism-based, Neoplasm. The following applies: read-out: Drug uptake. The method, boiled down:
as §2

For series [11], the system named is RIF. Description: Antitumor activity against mouse RIF cells xenografted in C3H/HeJ mouse at 0.50 umol/kg, iv irradiated for 30 mins measured after 24 hrs by photodynamic therapy. The following applies: tested as the 124I-labelled form. It counts as functional, organism-based. Put shortly: (§3)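 Female C3H/HeJ mice given 2×10^5 RIF cells intradermally on flank; tumors grown to 4–5 mm diameter. Hair removed, photosensitizer injected iv (0.5, 1.0, 1.5 μmol/kg; five mice/group). At 24 h, unanesthetized restrained mice irradiated over 1 cm² with dye laser, 665 nm, 75 mW/cm², 135 J/cm² (30 min). Daily observation for weight loss, scabbing, regrowth and deaths; sacrifice at 400 mm^3; tumor-free status followed to day 60.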

The test system of series [12] is RIF. The series can be described thus: Antitumor activity against mouse RIF cells xenografted in C3H/HeJ mouse assessed as increase in photosensitizing ability at 1.5 umol/kg, iv irradiated for 30 mins measured after 60 days photodynamic therapy. It counts as functional, organism-based. The following applies: tested as the 124I-labelled form. Put shortly: as §3

The nature of series [13]: Biodistribution in tumor of iv dosed C3H/HeJ mouse bearing mouse RIF cells assessed as relative uptake value after 3 days by PET imaging. It counts as ADME, organism-based, Neoplasm. The following applies: in vivo, 72 h.
The nature of series [14]: Biodistribution in tumor of iv dosed BALB/c mouse bearing mouse Colon-26 cells assessed as relative uptake value after 48 hrs by PET imaging. The following applies: in vivo. It counts as ADME, organism-based, Neoplasm.
Series [15] concerns Mus musculus. Description: Toxicity in C3H/HeJ mouse xenografted with mouse RIF cells at 1.5 umol/kg, iv irradiated for 30 mins measured after 24 hrs photodynamic therapy. It counts as organism-based. The following applies: in vivo. The method, boiled down:
as §3

For series [16], the system named is Mus musculus. Description: Toxicity in C3H/HeJ mouse xenografted with mouse RIF cells at 1 umol/kg, iv irradiated for 30 mins measured after 24 hrs photodynamic therapy. The following applies: in vivo. It counts as organism-based. The method, boiled down:
as §3

Consider six compounds from ChEMBL document CHEMBL1139361, “Comparative positron-emission tomography (PET) imaging and phototherapeutic potential of 124I- labeled methyl- 3-(1'-iodobenzyloxyethyl)pyropheophorbide-a vs the corresponding glucose and galactose conjugates” (J Med Chem, 2009).

The source made the active and inactive calls. The rule behind the calls is not given here.

`CCC1=C(C)c2cc3[nH]c(cc4nc(c5c6[nH]c(cc1n2)c(C)c6C(=O)C5)[C@@H](CCC(=O)OC)[C@@H]4C)c(C)c3C(C)OCc1cccc([124I])c1` (stereo partly specified): the Ratio in [1] was found to be 0.32; in series [9], 0.56. Besides, the values for the tissue uptake at 72 h in [2] and in series [7] were 2.5 %ID/g and 0.8 %ID/g, respectively. Besides, the tissue uptake at 96 h is 0.6 %ID/g in series [3] and 2 %ID/g in [4]. For the same compound, the tissue uptake at 24 h came out at 4.6 %ID/g in series [5] and 4.1 %ID/g in series [10]. Besides, the tissue uptake at 48 h in [6] amounted to 4.4 %ID/g; in series [8] it was 2.1 %ID/g.
`CCC1=C(C)c2cc3[nH]c(cc4nc(c5c6[nH]c(cc1n2)c(C)c6C(=O)C5)[C@@H](CCC(=O)OC)[C@@H]4C)c(C)c3C(C)OCc1cccc(I)c1` (stereo partly specified): in series [11], the outcome was inactive. For the same compound, the result in [12] was Active.
For the compound `CCC1=C(C)c2cc3[nH]c(cc4nc(c5c6[nH]c(cc1n2)c(C)c6C(=O)C5)[C@@H](CCC(=O)N[C@@H]1[C@@H](O)[C@H](O)[C@@H](CO)O[C@H]1O)[C@@H]4C)c(C)c3C(C)OCc1cccc([124I])c1` (stereo partly specified), the Ratio in [1] amounted to 0.08; in [9], 0.13.
`CCC1=C(C)c2cc3[nH]c(cc4nc(c5c6[nH]c(cc1n2)c(C)c6C(=O)C5)[C@@H](CCC(=O)N[C@@H]1O[C@H](CO)[C@H](O)[C@H](O)[C@H]1O)[C@@H]4C)c(C)c3C(C)OCc1cccc(I)c1` (stereo partly specified): the outcome in [11] was inactive.
Take `OC[C@H]1O[C@@H](O)[C@H]([18F])[C@@H](O)[C@@H]1O` [FLUDEOXYGLUCOSE-F18]: the Activity came to 0.035 in [13] and 4 in series [14].
Regarding `CCC1=C(C)c2cc3[nH]c(cc4nc(c5c6[nH]c(cc1n2)c(C)c6C(=O)C5)[C@@H](CCC(=O)N[C@@H]1O[C@H](CO)[C@H](O)[C@H](O)[C@H]1O)[C@@H]4C)c(C)c3C(C)OCc1cccc([124I])c1` (stereo partly specified), the Activity entry in [15] and in [16] was “Toxic” in each case. For the same compound, the Ratio in series [1] worked out at 0.05; in series [9], 0.06.
